Results collected from several papers.
Protocols differ between the studies behind these lines.
Target: 3',5'-cyclic-AMP phosphodiesterase 4B (PDE4B, Homo sapiens, UniProt Q07343)
Effect on: enzyme activity
Mode: inhibitor

COc1ccc(C2=NN(C3CCCCCC3)C(=O)C3CC=CCC23)cc1-c1ccc(C(=O)N2CCC[C@@H]2C(N)=O)cc1 (mixture of isomers)
Ki: 6.31 µM

CC(C)CC(=O)c1ccc(OC(F)F)c(O[C@@H]2CCOC2)c1
IC50 (radiometric): 0.089 µM

COc1ccc([C@@H]2CN(C(=O)[C@@H](O)CO)C[C@@]2(C)[C@@H](C)O)cc1OC1CN(c2ccc(C)cn2)C1
IC50: 9e-05 µM

COc1ccc(C2=NN(C3CCCCCC3)C(=O)C3CC=CCC23)cc1-c1ccc(C(=O)N2CC[C@@H](O)C2)cc1 (mixture of isomers)
Ki: 2 µM

CCn1c(-c2nc3cc(C(=O)N4CCC[C@@H](N)C4)cc(OC)c3n2C)cc2cccnc21
IC50: 6.31 µM

CSc1ccc(/C=C2/C(C)=C(CC(=O)O)c3cc(F)ccc32)cc1
IC50: > 100 µM

CCn1c(-c2nc3ccc(C(=O)N4CCCC(N)C4)cc3n2C)cc2ccccc21 (centres unmarked)
IC50: 25.1 µM

CN1C(=O)c2c(nn(Cc3ccc(-c4cccc(F)n4)cc3)c2Nc2ccccc2)N2C1=N[C@@H]1CCC[C@@H]12
IC50: > 0.1 µM
